Rin1 Abl inh – inhibitors of Rin1-Abl protein binding, primary screen, biochemical, TR-FRET; inhibition, % at 7.35 µM; Tyrosine-protein kinase ABL1 (Homo sapiens) + Ras and Rab interactor 1 (Homo sapiens), …; 360,000 tested, 0.4% active; AID 588664, 2011; in the data active means inhibition above about 5%, passing the limit was not always enough
SR-BI DiI inh – inhibitors of SR-BI mediated HDL lipid uptake, primary screen, ldlA[mSR-BI] cells, fluorescence, single point. Scavenger receptor class B member 1 (Mus musculus), Q61009. ldlA[mSR-BI] CHO cells, DiI-HDL uptake fluorescence, 3 h. inhibition, % at 12.5 µM. 320,000 tested, 0.96% active. AID 488896, 2010;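 active means mean replicate inhibition of at least 70% and a set share of replicates each scoring 70 or more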;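 further: 0% = median of neutral control wells and 100% = median of positive control wells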
SR-BI DiI-HDL act – activators of SR-BI mediated DiI-HDL uptake, primary screen, ldlA[mSR-BI] CHO cells, DiI fluorescence; AID 504775, 2011; 320,000 tested, 0.096% active; activation, % at 12.5 µM; 3 h; 100 = double the neutral-control signal;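 active means mean replicate activation of at least 60% and every replicate at or above 60%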;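 further: 0% = median plate neutral-control signal and 100% = twice that signal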
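Assay system: CHO ldlA[mSR-BI] cells, LDL receptor-null, SR-BI overexpressing; medium: Ham's F12 with 0.5% BSA, HEPES 25 mM, pH 7.4; also added: DiI-HDL 10 µg/mL; timing: 3 h uptake period with compound, 37 °C; signal: DiI fluorescence, bottom read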
GRK2 aptamer HTS – compounds blocking aptamer binding on GRK2 – biochemical, human GRK2, bead flow cytometry, HTS, primary screen. Beta-adrenergic receptor kinase 1 (Homo sapiens), P25098. FAM-aptamer displacement from GRK2. inhibition of aptamer binding, % at 10 µM. 330,000 tested, 0.59% active. AID 488847, 2010;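 active means inhibition of aptamer binding above 40%, roughly 3 SD of noise, on plates passing a quality check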;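 further: median bead fluorescence of bound FAM aptamer so fluorescent compounds give negative values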
Target sequence (P25098 whole entry, looked up): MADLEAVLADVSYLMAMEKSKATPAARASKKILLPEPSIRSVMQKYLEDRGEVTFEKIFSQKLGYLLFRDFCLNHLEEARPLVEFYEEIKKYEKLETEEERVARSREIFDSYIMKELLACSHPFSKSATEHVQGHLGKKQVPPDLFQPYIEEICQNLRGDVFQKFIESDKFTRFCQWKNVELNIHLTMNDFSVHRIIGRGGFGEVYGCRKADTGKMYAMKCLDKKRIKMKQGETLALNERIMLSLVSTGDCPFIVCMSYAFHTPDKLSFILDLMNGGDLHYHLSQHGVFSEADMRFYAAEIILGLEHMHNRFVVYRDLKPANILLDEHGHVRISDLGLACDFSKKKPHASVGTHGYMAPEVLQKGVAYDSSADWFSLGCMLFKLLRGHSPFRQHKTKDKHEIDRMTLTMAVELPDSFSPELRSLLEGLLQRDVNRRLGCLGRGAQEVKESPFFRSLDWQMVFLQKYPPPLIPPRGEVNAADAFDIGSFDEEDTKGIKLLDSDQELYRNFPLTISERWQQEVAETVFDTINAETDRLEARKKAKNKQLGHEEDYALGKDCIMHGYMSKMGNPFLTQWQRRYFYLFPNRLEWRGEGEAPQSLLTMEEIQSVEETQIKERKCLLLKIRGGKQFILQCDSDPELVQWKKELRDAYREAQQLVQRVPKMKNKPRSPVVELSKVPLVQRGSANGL
Active calls of the source: *; x = not tested or not shown. Compounds with a hit are over-represented: about 1.9% of the library has one in this group of screens.

SMILES	Rin1 Abl inh	SR-BI DiI inh	SR-BI DiI-HDL act	GRK2 aptamer HTS
O=C(Nc1c2c(nn1-c1ccccc1)CS(=O)C2)c1ccc(S(=O)(=O)N2CCOCC2)cc1 (centres undefined)	4	-32	32	0
Cc1onc(-c2ccccc2)c1C(=O)NC(=S)NNC(=O)c1ccncc1	-2	-1	1	74*
Cc1cccc2sc(NC(=O)c3cc(S(=O)(=O)N(C)C)ccc3N3CCCC3)nc12	-3	76*	-76	1
O=C(/C=C/NNC(=O)c1ccccc1O)c1ccccc1	2	114*	-114	x
COc1ccc(OCC(O)CN2CCC(CN3C(=O)c4cccc5cccc(c45)C3=O)CC2)cc1 (centres undefined)	-10	77*	-77	2
COc1ccccc1C(=O)NNC(=S)NC(=O)c1ccco1	0	-7	7	0
CCOc1ccccc1NC(=O)N1CCCC1C(=O)NCc1cccs1 (centres undefined)	1	4	-4	0
Cc1ccc(C)c(OC(=O)c2cccnc2Cl)c1C	-5	-317	317*	0
COc1ccc(S(=O)(=O)N2CCCC(c3cc(C(=O)NCc4cccnc4)no3)C2)cc1 (centres undefined)	4	x	x	x
N#C/C(=C/C1=C(N2CCOCC2)C(=C/c2ccc(Cl)cc2Cl)/CC1)C(=O)Nc1ccccc1F	2	74*	-74	x
COc1cccc(C(=O)Nc2ccc3nc(N4CCOCC4)cc(C)c3c2)c1	1	79*	-79	0
O=C(N/N=C\c1cc(Br)ccc1O)c1ccc(S(=O)(=O)N2CCCCC2)cc1	-3	137*	-137	0
COc1cc(-c2ccc3oc(-c4ccsc4)c(C#CC4(O)CCCCC4)c3c2)cc(OC)c1OC	-2	76*	-76	x
COc1ccc(-c2nc(-c3ccccc3OC)no2)cc1OC	-5	65	-65	0
O=C(CCN1CCN(c2ccccc2)CC1)N/N=C/c1ccccc1OC(F)F	0	27	-27	2
CC(C)NC(=O)c1cc2c(=O)n3ccccc3nc2s1	1	-13	13	0
COc1ccc(CC(N)c2csc(NC(=O)C(c3ccccc3)c3ccccc3)n2)cc1 (centres undefined)	-3	x	x	x
COc1ccc(NC(=O)CCS(=O)(=O)c2ccc(OC)cc2)cc1	1	-12	12	0
CCC1=NN(C(=O)c2ccc(C)cc2)C(O)(c2ccc(Br)cc2)C1 (centres undefined)	0	-103	103*	0
Cc1oc2c(c1C(=O)c1ccccc1)C(=O)C(=O)c1ccccc1-2	-3	29	-29	58*
COc1ccc(C(=O)Nc2cc(OC)c(NC(=O)Nc3ccccc3)cc2OC)cc1	-6	x	x	x
O=C(CSc1nc(-c2ccc(F)cc2)cc(C(F)(F)F)n1)NCCN1CCOCC1	-2	73*	-73	1
COc1ccc(-c2cc(C(=O)OCC(=O)NC3CC3)c3ccccc3n2)cc1OC	-1	72*	-72	0
CC1(C(=O)Nc2cccc3c2CCCC3)CCN1C(=O)CCC1CCCC1 (centres undefined)	-2	x	x	x
COc1ccc(NC(=O)NCc2cccn2C)c(OC)c1	4	85*	-85	2
SMILES	Rin1 Abl inh	SR-BI DiI inh	SR-BI DiI-HDL act	GRK2 aptamer HTS
COc1cc(/C=C(\C#N)c2nc3ccccc3[nH]2)ccc1Oc1ccc([N+](=O)[O-])cn1	-1	74*	-74	0
O=C1Cc2c([nH]c3ccc([N+](=O)[O-])cc23)-c2ccccc2N1	1	7	-7	x
Cc1cccc(/C=N/NC(=O)c2c(-c3ccccc3)noc2C)c1O	-5	102*	-102	4
Cc1cc(OCC(=O)Nc2c(C(C)C)cccc2C(C)C)no1	0	x	x	x
CC(C)(C)c1ccc(C(=O)N2CCOC23CCCCC3)cc1	4	x	x	x
O=C(Nc1cccc(-c2csc(Nc3ccccc3)n2)c1)c1cc([N+](=O)[O-])cc(C(F)(F)F)c1	2	97*	-97	3
CCN(CC(=O)Nc1cc(Cl)ccc1C)C(=O)c1ccc2c(=O)n3c(nc2c1)CCC3	-3	-5	5	0
COC(Cc1ccccc1N1CCCC1=O)OC	3	-14	14	1
CSc1cccc(NC(=S)NCCCN2CCN(c3ccc(F)cc3)CC2)c1	-1	-201	201*	0
NNC(=O)c1sc(-c2ccc(Cl)cc2)cc1N	-4	110*	-110	2
COc1ccc(OC)c(NC(=O)COC(=O)c2ccc(S(=O)(=O)N3CCCCC3)cc2)c1	2	x	x	x
O=C1c2cccc3cccc(c23)C(=O)N1CC1CCN(CC(O)COCc2ccc3c(c2)OCO3)CC1 (centres undefined)	-12	70*	-70	0
O=C(Nc1ccc(-c2csc(Nc3ccccc3)n2)cc1)c1ccccc1	0	86*	-86	2
CCNC(=O)C1(C)CCN(C(=O)c2cccs2)C1 (centres undefined)	-4	x	x	x
O=C(Nc1cccc(C(F)(F)F)c1)c1ccc2nc(-c3ccco3)c(-c3ccco3)nc2c1	3	82*	-82	4
COc1ccc(-c2sc3cc4c(cc3c2C#Cc2ccc(N)cc2)OCO4)cc1	1	93*	-93	2
CC(CCc1ccccc1)NC(=O)C1CCCN(C(=O)c2cc3sccc3n2C)C1 (centres undefined)	1	80*	-80	0
CCN(CC)CCOC(=O)C1(c2ccc(OC)c(OC)c2)CCCC1	1	-29	29	0
C/C(CCc1oc2c(Br)cc(Br)cc2c1-c1ccc(C)o1)=N\O	-1	78*	-78	3
COc1ccc(Cc2c(-c3cccc(Cl)c3)nc3ccc(Cl)cn23)c(C)c1	0	x	x	x
Cc1ccc(/C=C/C(=O)N2CCN(S(=O)(=O)/C=C/c3ccccc3)CC2)o1	4	21	-21	0
Fc1cccc(NC(=S)NCCCN2CCOCC2)c1	4	-23	23	0
Cc1ccc(N=Nc2ccc(O)c(/C=N\NC(=O)c3ccc(N)cc3)c2)cc1C	2	115*	-115	0
Cc1cc(C(=O)Nc2sc3c(c2C#N)CCCCC3)cs1	-1	79*	-79	5
O=[N+]([O-])c1cccc(S(=O)(=O)Nc2nc3ccccc3nc2Nc2cccc(S(=O)(=O)N3CCCCC3)c2)c1	1	76*	-76	x
COc1ccc(-c2sc3ccc(-c4ccc5c(c4)OCO5)cc3c2-c2ccc(OC)nc2)cc1	1	12	-12	1
CN(C)CC(O)CN1C(=O)NC(C)(C)C1=O (centres undefined)	-1	-25	25	0
